Data: ChEMBL document CHEMBL4229389, “Synthesis and biological evaluation of clovamide analogues as potent anti-neuroinflammatory agents in vitro and in vivo” (Eur J Med Chem, 2018)
Blank lines part the entries; values can stand above or below the molecule they belong to. Activity calls are given as the source filed them. The calls are words filed in the database; no cut-off is given here.

Key:
BV-2 [1] = assay: Anti-neuroinflammatory activity in […] assessed as reduction in LPS-induced NO production at 10 uM preincubated for 4 hrs followed by LPS stimulation for 24 hrs by Griess assay relative to control; format: functional; details: for inhibition at 10 µM: Mus musculus
Method in brief: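 Mouse microglial BV-2 cells in DMEM with 10% FBS. Pretreated at 10 µM for 4 h, then LPS 500 ng/mL for 24 h. Nitrite in supernatant measured with Griess reagent at 540 nm. Means ± S.E.M., n=3.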

BV-2 [2] = assay: Anti-neuroinflammatory activity in […] assessed as reduction in LPS-induced NO production preincubated for 4 hrs followed by LPS stimulation for 24 hrs by Griess assay; format: functional, cell-based; details: Mus musculus
Method in brief: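 BV-2 cells pretreated 4 h over 0.78-100 µM (twofold series), then LPS 500 ng/mL for 24 h. Supernatant mixed 1:1 with Griess reagent, A540, against NaNO2 standard curve. IC50 by curve fitting; mean ± S.E.M. of three experiments.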

[3] = Cytotoxicity against […] assessed as reduction in cell viability after 24 hrs by MTT assay; format: cell-based, BV-2; details: BV2 cells
Method in brief: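 BV-2 cells at 5 × 10^3/well, grown 12 h, then exposed to 1-100 µM for 24 h. MTT at 0.5 mg/mL final for 4 h at 37 ℃. Formazan dissolved in DMSO and read at 490 nm. CC50 as mean ± S.E.M. of three experiments.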

[4] = target: Nitric oxide synthase, inducible (Mus musculus) (UniProt P29477); assay: Inhibition of LPS-induced iNOS in mouse BV2 cells after 4 hrs by DAF-FMDA dye-based fluorescence assay
Sequence of Nitric oxide synthase, inducible (Mus musculus) (P29477 whole entry, looked up): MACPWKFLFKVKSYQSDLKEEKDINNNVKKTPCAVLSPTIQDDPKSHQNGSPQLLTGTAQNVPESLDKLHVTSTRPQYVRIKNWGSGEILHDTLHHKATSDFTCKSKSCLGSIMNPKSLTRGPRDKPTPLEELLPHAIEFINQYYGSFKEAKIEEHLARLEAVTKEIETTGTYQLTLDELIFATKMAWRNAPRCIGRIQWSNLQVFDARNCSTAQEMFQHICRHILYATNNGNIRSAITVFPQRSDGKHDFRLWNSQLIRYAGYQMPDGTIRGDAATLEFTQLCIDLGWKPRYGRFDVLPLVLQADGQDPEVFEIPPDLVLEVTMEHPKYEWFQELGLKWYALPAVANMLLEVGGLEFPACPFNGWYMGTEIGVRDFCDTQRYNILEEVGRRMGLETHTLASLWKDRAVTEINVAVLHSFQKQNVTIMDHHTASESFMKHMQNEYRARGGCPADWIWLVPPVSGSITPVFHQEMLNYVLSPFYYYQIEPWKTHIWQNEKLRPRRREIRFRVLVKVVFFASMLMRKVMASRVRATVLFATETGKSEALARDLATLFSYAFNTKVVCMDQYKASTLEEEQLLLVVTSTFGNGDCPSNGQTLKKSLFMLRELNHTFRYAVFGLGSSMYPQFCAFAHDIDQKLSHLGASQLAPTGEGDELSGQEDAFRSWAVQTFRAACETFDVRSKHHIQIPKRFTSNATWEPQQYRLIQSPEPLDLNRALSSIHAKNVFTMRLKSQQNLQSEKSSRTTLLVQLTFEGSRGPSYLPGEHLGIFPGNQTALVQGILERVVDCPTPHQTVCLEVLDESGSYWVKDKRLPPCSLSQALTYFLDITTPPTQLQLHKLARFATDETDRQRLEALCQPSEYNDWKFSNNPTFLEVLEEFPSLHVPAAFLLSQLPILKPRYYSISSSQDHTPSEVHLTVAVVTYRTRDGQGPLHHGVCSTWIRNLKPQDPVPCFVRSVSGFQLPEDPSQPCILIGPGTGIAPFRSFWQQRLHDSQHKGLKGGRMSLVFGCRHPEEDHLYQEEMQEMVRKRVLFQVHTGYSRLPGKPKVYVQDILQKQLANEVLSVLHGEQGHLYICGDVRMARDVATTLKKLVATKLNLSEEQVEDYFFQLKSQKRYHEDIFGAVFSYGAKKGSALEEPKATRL

BV-2 [5] = assay: Anti-neuroinflammatory activity in […] assessed as reduction in LPS-induced COX-2 expression preincubated for 2 hrs followed by LPS stimulation for 24 hrs by Western blot analysis; format: functional, cell-based
Method in brief: (§1)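 BV-2 cells at 5 × 10^5/well, pretreated at 1, 10 or 20 µM, then LPS 500 ng/mL. Lysed in RIPA with protease/phosphatase inhibitors. 30 µg protein blotted with primary antibodies 1:1000 and HRP secondary 1:5000, ECL detection. β-actin as loading control. Expressed as fold of control; at least three independent experiments, each in duplicate.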

BV-2 [6] = assay: Anti-neuroinflammatory activity in […] assessed as reduction in LPS-induced IL-1beta expression preincubated for 2 hrs followed by LPS stimulation for 24 hrs by Western blot analysis; format: functional, cell-based; method in brief: as §1
BV-2 [7] = assay: Anti-neuroinflammatory activity in […] assessed as reduction in LPS-induced TNF-alpha expression preincubated for 2 hrs followed by LPS stimulation for 24 hrs by Western blot analysis; format: functional, cell-based; method in brief: as §1
BV-2 [8] = assay: Anti-neuroinflammatory activity in […] assessed as reduction in LPS-induced iNOS expression preincubated for 2 hrs followed by LPS stimulation for 24 hrs by Western blot analysis; format: functional, cell-based; method in brief: as §1
Mus musculus [9] = assay: Anti-neuroinflammatory activity in MPTP-induced C57BL/6 mouse assessed as alleviation of functional behaviour impairment at 10 mg/kg, po pre-treated daily for 7 days followed by 4 times MPTP addition at 2 hrs intervals and measured after 4 to 72 hrs post MPTP injection by rota rod test; format: organism-based
Method in brief: (§2)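 Male C57BL/6 mice, 7-8 weeks, 20-22 g, 8 per group. Pretrained 3 days on rota-rod, up to 25 rpm, to stay on 180 s. Dosed i.g. at 10 or 20 mg/kg daily for 7 days in 0.5% methylcellulose with 1% Tween 80, vehicle for controls. Then 4 i.p. MPTP injections (20 mg/kg) at 2-h intervals. Tested at 4, 24, 48 and 72 h; mean of three runs.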

Mus musculus [10] = assay: Anti-neuroinflammatory activity in MPTP-induced C57BL/6 mouse assessed as alleviation of functional behaviour impairment at 20 mg/kg, po pre-treated daily for 7 days followed by 4 times MPTP addition at 2 hrs intervals and measured after 4 to 72 hrs post MPTP injection by rota rod test; format: organism-based; method in brief: as §2
Mus musculus [11] = assay: (§3) Anti-neuroinflammatory activity in MPTP-induced C57BL/6 mouse assessed as increase in tyrosine hydroxylase positive cells in substantia nigra at 10 to 20 mg/kg, po pre-treated daily for 7 days followed by 4 times MPTP addition at 2 hrs intervals and measured after 4 to 72 hrs post MPTP injection by DAB staining based immunohistochemistry method; format: functional, organism-based
Mus musculus [12] = assay: as §3, with “striatum” for “substantia nigra”; format: functional, organism-based
Mus musculus [13] = assay: (§4) Anti-neuroinflammatory activity in MPTP-induced C57BL/6 mouse assessed as reduction in astroglial activation by measuring increase in glial fibrillary acidic protein expression in substantia nigra at 10 to 20 mg/kg, po pre-treated daily for 7 days followed by 4 times MPTP addition at 2 hrs intervals and measured after 4 to 72 hrs post MPTP injection by DAB staining based immunohistochemistry method; format: functional, organism-based
Mus musculus [14] = assay: as §4, with “striatum” for “substantia nigra”; format: functional, organism-based
[15] = target: Transcription factor p65 (Mus musculus) (UniProt Q04207); assay: Inhibition of LPS-induced nuclear translocation of NF-kappaB-p65 in mouse BV2 cells at 1 to 20 uM preincubated for 2 hrs followed by LPS stimulation for 2 hrs by Western blot analysis
Sequence of Transcription factor p65 (Mus musculus) (Q04207 whole entry, looked up): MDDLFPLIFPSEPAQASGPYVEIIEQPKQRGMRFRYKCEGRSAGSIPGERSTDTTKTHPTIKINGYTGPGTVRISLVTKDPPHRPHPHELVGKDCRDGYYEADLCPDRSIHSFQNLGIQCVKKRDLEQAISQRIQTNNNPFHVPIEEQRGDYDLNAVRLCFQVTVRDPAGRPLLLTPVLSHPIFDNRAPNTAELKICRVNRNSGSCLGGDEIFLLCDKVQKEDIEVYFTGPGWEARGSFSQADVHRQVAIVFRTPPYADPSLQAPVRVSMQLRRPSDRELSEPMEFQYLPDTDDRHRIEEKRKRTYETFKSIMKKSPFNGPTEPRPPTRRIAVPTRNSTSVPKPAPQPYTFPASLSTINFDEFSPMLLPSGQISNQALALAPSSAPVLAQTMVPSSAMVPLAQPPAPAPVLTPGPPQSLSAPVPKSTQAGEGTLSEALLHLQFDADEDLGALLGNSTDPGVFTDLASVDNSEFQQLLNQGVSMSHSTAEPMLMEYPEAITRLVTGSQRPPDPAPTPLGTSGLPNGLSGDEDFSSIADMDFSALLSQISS

SMILES: COC(=O)[C@H](Cc1ccccc1)NC(=O)/C=C/c1ccccc1
inhibition (BV-2 [1]): Active

SMILES: COC(=O)CC[C@H](NC(=O)/C=C/c1ccc(O)c(OC)c1)C(=O)OC
inhibition (BV-2 [1]): Active

SMILES: O=C(O)C[C@H](NC(=O)/C=C/c1cccc(O)c1)C(=O)O
inhibition (BV-2 [1]): Active

IC50 (BV-2 [2]): 26.4 µM | IC50 [4]: 18.9 µM
SMILES: O=C(/C=C/c1ccccc1)N[C@@H](Cc1ccccc1)C(=O)O
inhibition at 10 µM (BV-2 [1]): > 50% | CC50 at 24 h [3]: > 100 µM

SMILES: COC(=O)[C@H](Cc1ccc(O)cc1)NC(=O)/C=C/c1ccccc1
inhibition (BV-2 [1]): Active

IC50 (BV-2 [2]): 10.4 µM | IC50 [4]: 8.45 µM
SMILES: O=C(/C=C/c1ccc(O)cc1)N[C@@H](Cc1ccccc1)C(=O)O
inhibition at 10 µM (BV-2 [1]): > 50% | CC50 at 24 h [3]: > 100 µM

SMILES: COc1cc(/C=C/C(=O)N[C@@H](CCC(=O)O)C(=O)O)ccc1O
inhibition (BV-2 [1]): Active

SMILES: O=C(/C=C/c1ccccc1)N[C@@H](Cc1ccc(O)cc1)C(=O)O
inhibition (BV-2 [1]): Active

IC50 (BV-2 [2]): 4.41 µM | IC50 [4]: 2.98 µM
SMILES: COc1cc(/C=C/C(=O)N[C@@H](Cc2ccccc2)C(=O)O)ccc1O
inhibition at 10 µM (BV-2 [1]): > 50% | CC50 at 24 h [3]: > 100 µM

SMILES: COC(=O)CC[C@H](NC(=O)/C=C/c1cccc(O)c1)C(=O)OC
inhibition (BV-2 [1]): Active

SMILES: COC(=O)[C@H](Cc1ccc(O)cc1)NC(=O)/C=C/c1cccc(O)c1
inhibition (BV-2 [1]): Active

SMILES: O=C(/C=C/c1cccc(O)c1)N[C@@H](Cc1ccc(O)cc1)C(=O)O
inhibition (BV-2 [1]): Active

SMILES: COC(=O)[C@H](Cc1ccccc1)NC(=O)/C=C/c1ccc(O)c(OC)c1
inhibition (BV-2 [1]): Active

SMILES: COC(=O)[C@H](Cc1ccccc1)NC(=O)/C=C/c1cccc(O)c1
inhibition (BV-2 [1]): Active

IC50 (BV-2 [2]): 3.4 µM | IC50 [4]: 2.1 µM
SMILES: O=C(/C=C/c1ccc(O)cc1)N[C@@H](Cc1ccc(O)cc1)C(=O)O
inhibition at 10 µM (BV-2 [1]): > 50% | CC50 at 24 h [3]: > 100 µM

SMILES: O=C(O)CC[C@H](NC(=O)/C=C/c1cccc(O)c1)C(=O)O
inhibition (BV-2 [1]): Active

IC50 (BV-2 [2]): 15.3 µM | IC50 [4]: 29.2 µM
SMILES: O=C(/C=C/c1cccc(O)c1)N[C@@H](Cc1ccccc1)C(=O)O
inhibition at 10 µM (BV-2 [1]): > 50% | CC50 at 24 h [3]: > 100 µM

IC50 (BV-2 [2]): 2.67 µM | IC50 [4]: 1.01 µM | inhibition [15]: Active
SMILES: COc1cc(/C=C/C(=O)N[C@@H](Cc2ccc(O)cc2)C(=O)O)ccc1O
inhibition at 10 µM (BV-2 [1]): > 50% | CC50 at 24 h [3]: > 100 µM | Activity (BV-2 [5]): Dose-dependent effect | Activity (BV-2 [6]): Dose-dependent effect | Activity (BV-2 [7]): Dose-dependent effect | Activity (BV-2 [8]): Dose-dependent effect | Activity (Mus musculus [9]): Active | Activity (Mus musculus [10]): Active | Activity (Mus musculus [11]): Active | Activity (Mus musculus [12]): Active | Activity (Mus musculus [13]): Active | Activity (Mus musculus [14]): Active

SMILES: COC(=O)C[C@H](NC(=O)/C=C/c1cccc(O)c1)C(=O)OC
inhibition (BV-2 [1]): Active

SMILES: COC(=O)CC[C@H](NC(=O)/C=C/c1ccccc1)C(=O)OC
inhibition (BV-2 [1]): Active

SMILES: COC(=O)C[C@H](NC(=O)/C=C/c1ccc(O)cc1)C(=O)OC
inhibition (BV-2 [1]): Active

SMILES: COC(=O)[C@H](Cc1ccccc1)NC(=O)/C=C/c1ccc(O)cc1
inhibition (BV-2 [1]): Active

SMILES: O=C(O)C[C@H](NC(=O)/C=C/c1ccc(O)cc1)C(=O)O
inhibition (BV-2 [1]): Active

SMILES: COC(=O)[C@H](Cc1ccc(O)cc1)NC(=O)/C=C/c1ccc(O)cc1
inhibition (BV-2 [1]): Active

SMILES: COC(=O)[C@H](Cc1ccc(O)cc1)NC(=O)/C=C/c1ccc(O)c(OC)c1
inhibition (BV-2 [1]): Active

SMILES: O=C(O)CC[C@H](NC(=O)/C=C/c1ccccc1)C(=O)O
inhibition (BV-2 [1]): Active
